Each structure is given as a SMILES string. Values after ≈ are worked out from the molar mass of the structure shown.

Tested on in the first series: not listed separately
The series is described as follows: Half-life was determined in water at 5.0 pH at room temperature. Format: ADME. Particulars: pH 5. In short, it runs like this: (§1)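 Compound added from 50 mM DMSO stock to 10 mL of medium in polypropylene tubes, final 100 μM; tubes held in water baths at 37 °C or ambient (20–24 °C). Remaining parent measured by HPLC on C8 column, UV 225 nm; t1/2 from semilog plot of peak area versus time. Run on at least two occasions, variation 2–22%.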
`N#CCN(CO)c1nc(N(CO)CC#N)nc(N(CO)CC#N)n1` showed a half-life of 102 h.

`CN(CO)c1nc(N(C)CO)nc(N(C)CO)n1` [TRIMELAMOL] displayed a half-life of 13.7 h.

Tested on in another series: not listed separately
The series can be described thus: Half-life was determined in water at 7.5 pH at 37 degree C. The following applies: pH 7.5. Format: ADME. In short, it runs like this: as §1
For the compound `C#CCN(CO)c1nc(N(CO)CC#C)nc(N(CO)CC#C)n1`, the half-life was found to be 7.5 h.

In turn, `OCN(CC(F)(F)F)c1nc(N(CO)CC(F)(F)F)nc(N(CO)CC(F)(F)F)n1` gave a half-life of 11.5 h.

In the case of `N#CCN(CO)c1nc(N(CO)CC#N)nc(N(CO)CC#N)n1`, the half-life was found to be 4.58 h. This half-life is about 2.5-fold lower than that of the compound before.

`CN(CO)c1nc(N(C)CO)nc(N(C)CO)n1` [TRIMELAMOL] showed a half-life of 2 h. Compared with the last compound, the half-life is about 2.3-fold lower.

Another series relates to NCI-H69. The series can be described thus: In vitro cytotoxicity against human small cell lung cancer H69 cell lines.
Settings: not given
The format is functional, cell-based. Put shortly: (§2)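 MTT assay on suspension lines dispersed to single cells (L1210 RPMI/10% DHS; ADJ/PC6 DMEM/20% DHS plus hydrocortisone, insulin; H69 RPMI/10% FCS; Walker 256 DMEM/10% DHS), 1×10^3–8×10^3 cells/well. Continuous exposure 72–144 h, 37 °C; MTT 4–5 h, plates spun, formazan in DMSO, A540 vs untreated control. 3–6 replicate wells, each assay at least twice.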
Compound `CNc1nc(NCC(F)(F)F)nc(N(CO)CC(F)(F)F)n1` had an IC50 of 32.2 µM. In other words, the double-digit micromolar range.

As to `C#CCN(CO)c1nc(N(CO)CC#C)nc(N(CO)CC#C)n1`, the IC50 came out at 13.1 µM. Compared with the last compound, the IC50 is about 2.5-fold lower.

For the compound `OCN(CC(F)(F)F)c1nc(N(CO)CC(F)(F)F)nc(N(CO)CC(F)(F)F)n1`, the concentration for half-maximal inhibition (IC50) is 12.8 µM.

`OCN(CC(F)(F)F)c1nc(NCC(F)(F)F)nc(NCC(F)(F)F)n1` had an IC50 of 42.3 µM. Against the preceding compound, the IC50 is about 3.3-fold higher.

Turning to `N#CCN(CO)c1nc(N(CO)CC#N)nc(N(CO)CC#N)n1`, the concentration for half-maximal inhibition (IC50) came out at 11.8 µM.

In turn, `OCOCN(CC(F)(F)F)c1nc(N(CO)CC(F)(F)F)nc(N(CO)CC(F)(F)F)n1` displayed a half-maximal inhibitory concentration (IC50) of 13.4 µM.

The compound `CN(CO)c1nc(N(C)CO)nc(N(C)CO)n1` [TRIMELAMOL] yielded an IC50 of 8.5 µM. This IC50 lies about 1.6-fold lower than the previous one.

Tested on in a further series: not listed separately
The series can be described thus: Half-life was determined in 5%dextrose at 4.0 pH at room temperature. Format: ADME. Particulars: 5% dextrose solution, pH 4. Put shortly:
as §1
The compound `OCN(CC(F)(F)F)c1nc(N(CO)CC(F)(F)F)nc(N(CO)CC(F)(F)F)n1` registered a half-life of 50 h.

As to `N#CCN(CO)c1nc(N(CO)CC#N)nc(N(CO)CC#N)n1`, the half-life was 180 h.

Turning to `CN(CO)c1nc(N(C)CO)nc(N(C)CO)n1` [TRIMELAMOL], the half-life turned out to be 5.83 h.

Tested on in the next series: not listed separately
The series is described as follows: Half-life was determined in water at 5.0 pH at 37 degree C. The format is ADME. Particulars: pH 5. Put shortly: as §1
`N#CCN(CO)c1nc(N(CO)CC#N)nc(N(CO)CC#N)n1` registered a half-life of 16 h.

`CN(CO)c1nc(N(C)CO)nc(N(C)CO)n1` [TRIMELAMOL] displayed a half-life of 3.33 h.

Tested on in the next series: not listed separately
The series can be described thus: In vitro cytotoxicity against GCT cell lines. The format is functional, cell-based. Particulars: Homo sapiens. Put shortly:
(§3)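 MTT assay on GCT-27 and GCT-27/CisR (DMEM, 10% FCS, glutamine, hydrocortisone, insulin), trypsinized to single cells, 1×10^3–8×10^3 cells/well. Continuous drug exposure, 72–144 h at 37 °C, 8% CO2; MTT 4–5 h, formazan in DMSO, A540 (ref 690) as fraction of untreated control. 3–6 replicate wells per concentration, each assay at least twice.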
As for `C#CCN(CO)c1nc(N(CO)CC#C)nc(N(CO)CC#C)n1`, the midpoint of inhibition, the IC50, lay at 53.9 µM.

Take `OCOCN(CC(F)(F)F)c1nc(N(CO)CC(F)(F)F)nc(N(CO)CC(F)(F)F)n1`: the IC50 came out at 25.8 µM. This IC50 is about 2.1-fold lower than that of the compound before.

On to `CN(CO)c1nc(N(C)CO)nc(N(C)CO)n1` [TRIMELAMOL], for which the IC50 is 24.3 µM.

Tested on in the next series: not listed separately
The series is described as follows: Half-life was determined in water at 2.0 pH at 37 degree C. Format: ADME. The following applies: pH 2. Put shortly: as §1
The compound `C#CCN(CO)c1nc(N(CO)CC#C)nc(N(CO)CC#C)n1` yielded a half-life of 0.667 h.

In the case of `OCN(CC(F)(F)F)c1nc(N(CO)CC(F)(F)F)nc(N(CO)CC(F)(F)F)n1`, the half-life was 1 h. The half-life values of the last two compounds are within 1.5-fold of each other.

`N#CCN(CO)c1nc(N(CO)CC#N)nc(N(CO)CC#N)n1` displayed a half-life of 5.83 h.

Tested on in another series: not listed separately
The series can be described thus: In vitro cytotoxicity against walker rat carcinoma 256 cell lines. Format: functional.
Settings: not given
Put shortly: as §2
In the case of `CNc1nc(NCC(F)(F)F)nc(N(CO)CC(F)(F)F)n1`, it took 27.5 µM to reach half-maximal inhibition (IC50).

For `C#CCN(CO)c1nc(N(CO)CC#C)nc(N(CO)CC#C)n1`, the IC50 was 14.1 µM.

The compound `OCN(CC(F)(F)F)c1nc(N(CO)CC(F)(F)F)nc(N(CO)CC(F)(F)F)n1` displayed an IC50 of 12.2 µM.

Compound `OCN(CC(F)(F)F)c1nc(NCC(F)(F)F)nc(NCC(F)(F)F)n1` registered an IC50 of 22.5 µM.

On to `N#CCN(CO)c1nc(N(CO)CC#N)nc(N(CO)CC#N)n1`, for which the IC50 is 7.5 µM. This IC50 is about 3-fold lower than that of the compound before.

For `CN(CO)c1nc(N(C)CO)nc(N(C)CO)n1` [TRIMELAMOL], the IC50 came out at 9.4 µM.

For a further series, the system named is L1210. The series can be described thus: In vitro cytotoxicity against L1210 murine lymphocytic leukemia cell lines. Format: functional, cell-based. The following applies: Mus musculus. Put shortly:
as §2
Regarding `CNc1nc(NCC(F)(F)F)nc(N(CO)CC(F)(F)F)n1`, the IC50 amounted to 112 µM.

`C#CCN(CO)c1nc(N(CO)CC#C)nc(N(CO)CC#C)n1` returned an IC50 of 47.8 µM.

`OCN(CC(F)(F)F)c1nc(N(CO)CC(F)(F)F)nc(N(CO)CC(F)(F)F)n1` had an IC50 of 55.1 µM.

The compound `OCN(CC(F)(F)F)c1nc(NCC(F)(F)F)nc(NCC(F)(F)F)n1` came in with an IC50 of 83.2 µM. Compared with the last compound, the IC50 is about 1.5-fold higher.

Compound `N#CCN(CO)c1nc(N(CO)CC#N)nc(N(CO)CC#N)n1` showed a half-inhibitory concentration (IC50) of 32.4 µM.

Regarding `CN(CO)c1nc(N(C)CO)nc(N(C)CO)n1` [TRIMELAMOL], the 50% inhibitory concentration (IC50) is 33.4 µM. The IC50 values of the last two compounds are within 1.5-fold of each other.

In a further series the test system is ADJ/PC6 plasmacytoma (Mus musculus). The series is described as follows: In vitro cytotoxicity against PC6 murine plasmacytoma cell lines.
Settings: not given
In the case of `CNc1nc(NCC(F)(F)F)nc(N(CO)CC(F)(F)F)n1`, inhibition was half-maximal at 71.4 µM (IC50).

On to `C#CCN(CO)c1nc(N(CO)CC#C)nc(N(CO)CC#C)n1`, for which the IC50 came to 35.2 µM.

The compound `OCN(CC(F)(F)F)c1nc(N(CO)CC(F)(F)F)nc(N(CO)CC(F)(F)F)n1` had an IC50 of 29.5 µM.

Take `OCN(CC(F)(F)F)c1nc(NCC(F)(F)F)nc(NCC(F)(F)F)n1`: the 50% inhibitory concentration (IC50) was determined as 77.6 µM.

In turn, `N#CCN(CO)c1nc(N(CO)CC#N)nc(N(CO)CC#N)n1` displayed an IC50 of 19.4 µM. Compared with the last compound, the IC50 is about 4-fold lower.

On to `OCOCN(CC(F)(F)F)c1nc(N(CO)CC(F)(F)F)nc(N(CO)CC(F)(F)F)n1`, for which the IC50 turned out to be 29.8 µM. Compared with the last compound, the IC50 is about 1.5-fold higher.

In turn, `CN(CO)c1nc(N(C)CO)nc(N(C)CO)n1` [TRIMELAMOL] came in with an IC50 of 12.9 µM.

Tested on in a further series: not listed separately
The series can be described thus: Half-life was determined in water at 7.5 pH at room temperature. The format is ADME. The following applies: pH 7.5. Put shortly:
as §1
Take `OCN(CC(F)(F)F)c1nc(N(CO)CC(F)(F)F)nc(N(CO)CC(F)(F)F)n1`: the half-life was determined as 85 h.

`N#CCN(CO)c1nc(N(CO)CC#N)nc(N(CO)CC#N)n1` came in with a half-life of 75.2 h. The half-life values of the last two compounds are within 1.5-fold of each other.

Tested on in the next series: not listed separately
The series is described as follows: In vitro cytotoxicity against GCT / cisR cell lines. The format is functional, cell-based. Particulars: Homo sapiens. In short, it runs like this:
as §3
`C#CCN(CO)c1nc(N(CO)CC#C)nc(N(CO)CC#C)n1` returned a half-inhibitory concentration (IC50) of 47.3 µM.

For `OCOCN(CC(F)(F)F)c1nc(N(CO)CC(F)(F)F)nc(N(CO)CC(F)(F)F)n1`, the IC50 was determined as 23.7 µM.

With `CN(CO)c1nc(N(C)CO)nc(N(C)CO)n1` [TRIMELAMOL], the IC50 came out at 30.9 µM.

Tested on in a further series: not listed separately
The series is described as follows: Half-life was determined in 0.9%sodium chloride at 5.2 pH at room temperature. Format: ADME. Particulars: 0.9% sodium chloride solution, pH 5.2. In short, it runs like this:
as §1
`OCN(CC(F)(F)F)c1nc(N(CO)CC(F)(F)F)nc(N(CO)CC(F)(F)F)n1` gave a half-life of 95 h.

In turn, `N#CCN(CO)c1nc(N(CO)CC#N)nc(N(CO)CC#N)n1` returned a half-life of 135 h.

In the case of `CN(CO)c1nc(N(C)CO)nc(N(C)CO)n1` [TRIMELAMOL], the half-life was 4.58 h.

Tested on in a further series: not listed separately
The series is described as follows: Aqueous solubility was determined.
Settings: not given
The format is physicochemical.
With `C#CCN(CO)c1nc(N(CO)CC#C)nc(N(CO)CC#C)n1`, the solubility was 30 µg/mL (≈ 90.8 µM).

For the compound `OCN(CC(F)(F)F)c1nc(N(CO)CC(F)(F)F)nc(N(CO)CC(F)(F)F)n1`, the solubility came to 30 µg/mL (≈ 64.9 µM).

`N#CCN(CO)c1nc(N(CO)CC#N)nc(N(CO)CC#N)n1` came in with a solubility of 1000 µg/mL (≈ 3000 µM).

On to `CN(CO)c1nc(N(C)CO)nc(N(C)CO)n1` [TRIMELAMOL], for which the solubility was determined as 4500 µg/mL (≈ 17400 µM).

A word on the half-life: it is how long it takes for the measured level to halve. The IC50 is the concentration that gives 50% inhibition. By solubility is commonly meant how much of the substance goes into solution per volume. Lower therefore signals little dissolved substance.
